Data reported in ChEMBL document CHEMBL3351891, “Synthesis and structure-activity relationships of lapacho analogues. 2. Modification of the basic naphtho[2,3-b]furan-4,9-dione, redox activation, and suppression of human keratinocyte hyperproliferation by 8-hydroxynaphtho[2,3-b]thiophene-4,9-diones” (J Med Chem, 2014).

Key:
HaCaT [1] = assay: Antihyperproliferative activity against human HaCaT cells assessed as inhibition of cell growth after 48 hrs by phase contrast microscopy; format: functional, cell-based
Outline: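 Immortalized human HaCaT keratinocytes incubated with compound for 48 h; growth determined by counting dispersed cells under phase contrast microscopy. Inhibition = (1 − test/control) × 100, test N = 3 vs control N = 6−8, Student's t test; IC50 by nonlinear regression.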

HaCaT [2] = assay: Induction of superoxide generation in human HaCaT cells assessed as apoptotic cells at 5 umol/L for 18 hrs chronic treatment in presence of dicoumarol NQO-1 inhibitor (reference value: 4.3 +/- 2.6%); format: functional
HaCaT [3] = assay: Induction of superoxide generation in human HaCaT cells assessed as mean fluorescence intensity at 5 umol/L for 18 hrs chronic treatment (reference value: 367.5 +/- 80.1 no unit); format: functional
HaCaT [4] = assay: Induction of superoxide generation in human HaCaT cells assessed as mean fluorescence intensity at 50 umol/L for 30 mins acute treatment (reference value: 7.1 +/- 5.2 no unit); format: functional
HaCaT [5] = assay: Induction of superoxide generation in human HaCaT cells assessed as mean fluorescence intensity at 5 umol/L for 18 hrs chronic treatment in presence of dicoumarol NQO-1 inhibitor (reference value: 407.6 +/- 68.7 no unit); format: functional
[6] = Induction of superoxide generation measured per 2 mU of enzyme in presence of cytochrome P450 oxidoreductase; format: physicochemical
Outline: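 Human recombinant NADPH–cytochrome P450 oxidoreductase with compound ([…]); spectrophotometric SOD-inhibitable reduction of succinoylated cytochrome c, with catalase and DTPA present. Rate given as μmol/L/min per 2 mU enzyme; mean ± SD, N ≥ 3.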

[7] = Induction of superoxide generation measured per U of enzyme in presence of NQO-1; format: physicochemical
Outline: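 Human recombinant NQO-1 with NADPH and compound ([…]); superoxide followed spectrophotometrically as SOD-inhibitable cytochrome c reduction, with catalase and DTPA added. Rate as μmol/L/min per U enzyme; mean ± SD, N ≥ 3.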

HaCaT [8] = assay: Induction of superoxide generation in human HaCaT cells assessed as apoptotic cells at 5 umol/L for 18 hrs chronic treatment (reference value: 3 +/- 1%); format: functional
HaCaT [9] = assay: Antihyperproliferative activity against human HaCaT cells assessed as LDH release at 2 umol/L after 4 hrs; format: functional
Outline: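 HaCaT keratinocytes exposed to test compound (2 μM) for 4 h at 37 °C; extracellular LDH in supernatant measured by UV method with pyruvate and NADH, reported as mU/mL. Vehicle control 0.2% DMSO in medium; Brij 35 with ultrasound as positive control; N = 3.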

Structure (SMILES)	IC50 (HaCaT [1]) [µM]	also measured
O=C1c2ccccc2C(=O)c2[nH]cnc21	> 30	–
CCOC(=O)c1cc2c(s1)C(=O)c1c(OC)cccc1C2=O	2.87	–
O=C1c2ccsc2C(=O)c2c(O)cccc21	2.75	Activity (HaCaT [2]): 6.1%; Flu intensity (HaCaT [3]): 610.6; Flu intensity (HaCaT [4]): 23.8; Flu intensity (HaCaT [5]): 717.7; Activity [6]: 1.8 µmol/L/min; Activity [7]: 0.3 µmol/L/min; Activity (HaCaT [8]): 4.9%
O=C1c2ccsc2C(=O)c2c(Cl)cccc21	3.77	–
Nc1cccc2c1C(=O)c1sccc1C2=O	> 30	–
CC(=O)Nc1cccc2c1C(=O)c1sccc1C2=O	2.76	–
O=C1c2sccc2Cc2cccc(O)c21	2.5	–
O=C1c2ccccc2C(=O)c2[se]ccc21	6.12	–
O=C1c2ccccc2C(=O)c2[nH]ccc21	> 30	–
Cn1cnc2c1C(=O)c1ccccc1C2=O	> 30	–
O=C1c2ccccc2C(=O)c2ocnc21	0.9	–
O=C1c2ccccc2C(=O)c2scnc21	1.2	–
CC(=O)c1cc2c(s1)C(=O)c1c(O)cccc1C2=O	0.4	Activity (HaCaT [2]): 7.3%; Flu intensity (HaCaT [3]): 921.4; Flu intensity (HaCaT [4]): 23.7; Flu intensity (HaCaT [5]): 813; Activity [6]: 1.1 µmol/L/min; Activity [7]: 0.6 µmol/L/min; Activity (HaCaT [8]): 23%
COc1cccc2c1C(=O)c1sc(C(C)=O)cc1C2=O	3.5	–
CC(=O)c1cc2c(s1)C(=O)c1c(Cl)cccc1C2=O	1.28	–
CC(=O)c1nc2c([nH]1)C(=O)c1ccccc1C2=O	> 30	–
CC(=O)c1nc2c(n1C)C(=O)c1ccccc1C2=O	> 30	–
Cc1ccc2c(c1O)C(=O)c1sccc1C2=O	5.3	–
CCc1ccc2c(c1O)C(=O)c1sccc1C2=O	11.4	–
O=C(O)Cc1ccc2c(c1O)C(=O)c1sccc1C2=O	21.5	–
COC(=O)Cc1ccc2c(c1O)C(=O)c1sccc1C2=O	2.8	–
CCOC(=O)Cc1ccc2c(c1O)C(=O)c1sccc1C2=O	2.1	–
CCCOC(=O)Cc1ccc2c(c1O)C(=O)c1sccc1C2=O	4.5	–
O=C(Cc1ccc2c(c1O)C(=O)c1sccc1C2=O)OCc1ccccc1	> 30	–
O=C1c2ccsc2C(=O)c2c1ccc(Cc1ccco1)c2O	8.5	Activity (HaCaT [9]): 127 mU/ml

Structure (SMILES)	IC50 (HaCaT [1]) [µM]	also measured
O=C1c2ccsc2C(=O)c2c1ccc(Cc1ccccc1)c2O	10.1	Activity (HaCaT [9]): 107 mU/ml
Cc1ccc(Cc2ccc3c(c2O)C(=O)c2sccc2C3=O)cc1	13.8	–
O=C1c2ccsc2C(=O)c2c1ccc(Cc1ccc(C(F)(F)F)cc1)c2O	16.7	–
N#Cc1ccc(Cc2ccc3c(c2O)C(=O)c2sccc2C3=O)cc1	14.2	–
O=C(O)c1ccccc1Cc1ccc2c(c1O)C(=O)c1sccc1C2=O	25.7	–
O=C(O)c1ccc(Cc2ccc3c(c2O)C(=O)c2sccc2C3=O)cc1	> 30	–
COC(=O)c1ccccc1Cc1ccc2c(c1O)C(=O)c1sccc1C2=O	19.1	–
COC(=O)c1ccc(Cc2ccc3c(c2O)C(=O)c2sccc2C3=O)cc1	> 30	–
COc1ccc(Cc2ccc3c(c2O)C(=O)c2sccc2C3=O)cc1	23.2	–
COc1ccc(Cc2ccc3c(c2O)C(=O)c2sccc2C3=O)cc1OC	> 30	–
O=C1c2ccsc2C(=O)c2c1ccc(CO)c2O	1.2	Activity (HaCaT [9]): 214 mU/ml
CC(=O)c1cc2c(s1)C(=O)c1c(ccc(CO)c1O)C2=O	0.7	Activity (HaCaT [9]): 284 mU/ml
O=Cc1cc2c(s1)C(=O)c1c(O)cccc1C2=O	1	–
CCC(=O)c1cc2c(s1)C(=O)c1c(O)cccc1C2=O	0.38	Activity (HaCaT [9]): 244 mU/ml
CC(C)C(=O)c1cc2c(s1)C(=O)c1c(O)cccc1C2=O	0.45	–
O=C(Cc1ccccc1)c1cc2c(s1)C(=O)c1c(O)cccc1C2=O	4.42	–
O=C(CCc1ccccc1)c1cc2c(s1)C(=O)c1c(O)cccc1C2=O	> 30	–
O=C(COc1ccccc1)c1cc2c(s1)C(=O)c1c(O)cccc1C2=O	11.2	–
O=C(c1ccccc1)c1cc2c(s1)C(=O)c1c(O)cccc1C2=O	0.8	Activity (HaCaT [9]): 419 mU/ml
O=C(c1ccc(Cl)cc1)c1cc2c(s1)C(=O)c1c(O)cccc1C2=O	5.64	–
COc1ccc(C(=O)c2cc3c(s2)C(=O)c2c(O)cccc2C3=O)cc1	4.72	–
COc1ccc(C(=O)c2cc3c(s2)C(=O)c2c(O)cccc2C3=O)c(O)c1	7.07	–
O=C(c1cccs1)c1cc2c(s1)C(=O)c1c(O)cccc1C2=O	0.29	Activity (HaCaT [9]): 158 mU/ml
O=C(c1cccnc1)c1cc2c(s1)C(=O)c1c(O)cccc1C2=O	0.3	Activity (HaCaT [9]): 154 mU/ml
O=C(O)c1cc2c(s1)C(=O)c1c(O)cccc1C2=O	> 30	–

Structure (SMILES)	IC50 (HaCaT [1]) [µM]	also measured
CCOC(=O)c1cc2c(s1)C(=O)c1c(O)cccc1C2=O	0.76	Activity (HaCaT [9]): 233 mU/ml
CC(C)OC(=O)c1cc2c(s1)C(=O)c1c(O)cccc1C2=O	0.92	–
COc1ccc(COC(=O)c2cc3c(s2)C(=O)c2c(O)cccc2C3=O)cc1	11.9	–
O=C(OCCc1ccccc1)c1cc2c(s1)C(=O)c1c(O)cccc1C2=O	> 30	–
CCN(CC)C(=O)c1cc2c(s1)C(=O)c1c(O)cccc1C2=O	0.36	Activity (HaCaT [9]): 330 mU/ml
CCc1noc(-c2cc3c(s2)C(=O)c2c(O)cccc2C3=O)n1	0.19	Activity (HaCaT [2]): 20.3%; Flu intensity (HaCaT [3]): 802.2; Flu intensity (HaCaT [4]): 20.9; Flu intensity (HaCaT [5]): 747; Activity [6]: 1 µmol/L/min; Activity [7]: 0.7 µmol/L/min; Activity (HaCaT [8]): 77.6%; Activity (HaCaT [9]): 150 mU/ml
O=C1c2cc(-c3nc(CCc4ccccc4)no3)sc2C(=O)c2c(O)cccc21	0.48	–
COc1c2ccsc2c(OC)c2c(OC)cccc12	> 30	–
CCC(=O)c1cc2c(OC)c3cccc(OC)c3c(OC)c2s1	> 30	–
COc1c2cc(C(=O)c3cccnc3)sc2c(OC)c2c(OC)cccc12	> 30	–
CCC(=O)c1cc2c(s1)C(=O)c1c(OC)cccc1C2=O	3.5	–
COc1cccc2c1C(=O)c1sc(C(=O)c3cccnc3)cc1C2=O	5.7	–
CCOC(=O)c1cc2c(OC)c3cccc(OC)c3c(OC)c2s1	> 30	–
CCc1noc(-c2cc3c(OC)c4cccc(OC)c4c(OC)c3s2)n1	> 30	–
CCc1noc(-c2cc3c(s2)C(=O)c2c(OC)cccc2C3=O)n1	3.52	–
O=C1c2ccsc2C(=O)c2c(O)ccc(O)c21	2.7	–
CC(=O)c1cc2c(s1)C(=O)c1c(O)ccc(O)c1C2=O	0.5	–
CCCCc1ccc2c(c1O)C(=O)c1sccc1C2=O	> 30	–
COc1cccc2c1C(=O)c1sccc1C2=O	13.5	–
CC(=O)c1cc2c(s1)C(=O)c1ccccc1C2=O	0.44	–
O=C1c2c(O)cccc2Cc2cccc(O)c21 [ANTHRALIN]	–	Activity (HaCaT [9]): 239 mU/ml
CC1(C)CCC2=C(O1)c1ccccc1C(=O)C2=O [LAPACHONE]	–	Activity (HaCaT [9]): 268 mU/ml
CC1=CC(=O)c2ccccc2C1=O [MENADIONE]	–	Activity (HaCaT [2]): 3.1%; Flu intensity (HaCaT [3]): 431.9; Flu intensity (HaCaT [4]): 44; Flu intensity (HaCaT [5]): 457.2; Activity [6]: 2.1 µmol/L/min; Activity [7]: 1 µmol/L/min; Activity (HaCaT [8]): 4.8%
O=C1c2ccccc2C(=O)c2sccc21 [THIOPHENONAPHTHOQUINONE]	4.8	–
